In ChEMBL document CHEMBL1149770, “Synthesis and antimicrobial studies of novel dichlorofluorophenyl containing aminotriazolothiadiazines” (2008):
In brackets after ≈: the same amount, converted by molar mass.

Columns and labels:
[1] = tested on: Pseudomonas aeruginosa; assay: Antibacterial activity against Pseudomonas aeruginosa ATCC 27853 after 24 hrs by broth dilution technique; format: functional; conditions: ATCC 27853, 24 h
In short: (§1)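 MIC by broth dilution in nutrient broth with logarithmic serial twofold dilutions of compound. Inoculum approx. 5×10^5 c.f.u actively dividing bacteria. Incubated 24 h at 37 °C, growth monitored visually and spectrophotometrically. MIC taken as the lowest concentration (highest dilution) arresting growth. Ciprofloxacin reference.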

[2] = tested on: Trichophyton mentagrophytes; assay: Antifungal activity against Trichophyton mentagrophytes assessed as inhibition zone diameter […] by agar dilution method; format: functional
In short: (§2)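 Compounds in DMSO placed in punched wells on Sabouraud agar (peptone, glucose, agar, pH 5.7) lawned with saline spore suspension. Plates pre-dried 1 h at 37 °C. Controls in triplicate, incubation at 37 °C for 3-4 days, then inhibition zone diameter read in mm. Amphotericin B reference.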

[3] = tested on: Aspergillus fumigatus; assay: Antifungal activity against Aspergillus fumigatus after 48 hrs […]; format: functional
[4] = tested on: Candida albicans; assay: Antifungal activity against Candida albicans after 48 hrs […]; format: functional
[5] = tested on: Streptococcus pyogenes; assay: Antibacterial activity against Streptococcus pyogenes assessed as inhibition zone diameter after 24 hrs by disc diffusion method
[6] = tested on: Staphylococcus aureus; assay: Antibacterial activity against Staphylococcus aureus ATCC 25923 assessed as inhibition zone diameter after 24 hrs […]; format: functional
In short: (§3)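 Disc diffusion on nutrient agar. Inoculum 1-2 × 10^7 c.f.u/ml (0.5 McFarland) spread over the plate surface. Sterile 6.25 mm filter-paper discs soaked in a known concentration of compound. Solvent and growth controls included. Plates incubated inverted 24 h at 37 °C, then inhibition zone diameter measured in mm. Ciprofloxacin reference.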

[7] = tested on: Candida albicans; assay: Antifungal activity against Candida albicans assessed as inhibition zone diameter […] by agar dilution method; format: functional; in short: as §2
[8] = tested on: Escherichia coli; assay: Antibacterial activity against Escherichia coli ATCC 25922 after 24 hrs by broth dilution technique; format: functional; conditions: ATCC 25922, 24 h; in short: as §1
[9] = tested on: Talaromyces marneffei; assay: Antifungal activity against Penicillium marneffei after 48 hrs […]; format: functional
[10] = tested on: Talaromyces marneffei; assay: Antifungal activity against Penicillium marneffei assessed as inhibition zone diameter […] by agar dilution method; format: functional; in short: as §2
[11] = tested on: Streptococcus pyogenes; assay: Antibacterial activity against Streptococcus pyogenes after 24 hrs by broth dilution technique; format: functional; in short: as §1
[12] = tested on: Klebsiella pneumoniae; assay: Antibacterial activity against Klebsiella pneumoniae after 24 hrs by broth dilution technique; format: functional; in short: as §1
[13] = tested on: Aspergillus fumigatus; assay: Antifungal activity against Aspergillus fumigatus assessed as inhibition zone diameter […] by agar dilution method; format: functional; in short: as §2
[14] = tested on: Staphylococcus aureus; assay: Antibacterial activity against Staphylococcus aureus ATCC 25923 after 24 hrs by broth dilution technique; format: functional; conditions: ATCC 25923, 24 h; in short: as §1
[15] = tested on: Pseudomonas aeruginosa; assay: Antibacterial activity against Pseudomonas aeruginosa ATCC 27853 assessed as inhibition zone diameter after 24 hrs […]; format: functional; in short: as §3
[16] = tested on: Klebsiella pneumoniae; assay: Antibacterial activity against Klebsiella pneumoniae assessed as inhibition zone diameter after 24 hrs […]; format: functional; in short: as §3
[17] = tested on: Aspergillus flavus; assay: Antifungal activity against Aspergillus flavus assessed as inhibition zone diameter […] by agar dilution method; format: functional; in short: as §2
[18] = tested on: Trichophyton mentagrophytes; assay: Antifungal activity against Trichophyton mentagrophytes after 48 hrs […]; format: functional
[19] = tested on: Aspergillus flavus; assay: Antifungal activity against Aspergillus flavus after 48 hrs […]; format: functional

| Structure (SMILES) | MIC [1] [µg/mL] | MIC [3] [µg/mL] | MIC [4] [µg/mL] | MIC [8] [µg/mL] | MIC [9] [µg/mL] | MIC [11] [µg/mL] | MIC [12] [µg/mL] | MIC [14] [µg/mL] | MIC [18] [µg/mL] | MIC [19] [µg/mL] | inhibition zone (IZ) [2] [mm] | inhibition zone (IZ) [5] [mm] | inhibition zone (IZ) [6] [mm] | inhibition zone (IZ) [7] [mm] | inhibition zone (IZ) [10] [mm] | inhibition zone (IZ) [13] [mm] | inhibition zone (IZ) [15] [mm] | inhibition zone (IZ) [16] [mm] | inhibition zone (IZ) [17] [mm] |
| --- | --- | --- | --- | --- | --- | --- | --- | --- | --- | --- | --- | --- | --- | --- | --- | --- | --- | --- | --- |
| Nn1c(SCC(=O)Nc2ccccc2C(F)(F)F)nnc1-c1cc(F)c(Cl)cc1Cl | 6.25 (≈ 13 µM) | 6.25 (≈ 13 µM) | 6.25 (≈ 13 µM) | 6.25 (≈ 13 µM) | 6.25 (≈ 13 µM) | 6.25 (≈ 13 µM) | 6.25 (≈ 13 µM) | 6.25 (≈ 13 µM) | 6.25 (≈ 13 µM) | 6.25 (≈ 13 µM) | 18 | 22 | 25 | 19 | 22 | 19 | 29 | 20 | 21 |
| Fc1cc(-c2nnc3n2N=C(Nc2ccccc2C(F)(F)F)CS3)c(Cl)cc1Cl | 6.25 (≈ 13.5 µM) | 6.25 (≈ 13.5 µM) | 6.25 (≈ 13.5 µM) | 6.25 (≈ 13.5 µM) | 6.25 (≈ 13.5 µM) | 6.25 (≈ 13.5 µM) | 6.25 (≈ 13.5 µM) | 6.25 (≈ 13.5 µM) | 6.25 (≈ 13.5 µM) | 6.25 (≈ 13.5 µM) | 17 | 23 | 22 | 18 | 21 | 21 | 30 | 21 | 21 |
| Nn1c(SCC(=O)Nc2ccc(F)c(Cl)c2)nnc1-c1cc(F)c(Cl)cc1Cl | 6.25 (≈ 13.4 µM) | 12.5 (≈ 26.9 µM) | 12.5 (≈ 26.9 µM) | 6.25 (≈ 13.4 µM) | 6.25 (≈ 13.4 µM) | 6.25 (≈ 13.4 µM) | 6.25 (≈ 13.4 µM) | 6.25 (≈ 13.4 µM) | 12.5 (≈ 26.9 µM) | 25 (≈ 53.8 µM) | 11 | 23 | 24 | 15 | 20 | 16 | 31 | 20 | 8 |
| Fc1cc(-c2nnc3n2N=C(Nc2ccc(Cl)cc2)CS3)c(Cl)cc1Cl | 6.25 (≈ 14.6 µM) | 6.25 (≈ 14.6 µM) | 6.25 (≈ 14.6 µM) | 6.25 (≈ 14.6 µM) | 12.5 (≈ 29.2 µM) | 6.25 (≈ 14.6 µM) | 6.25 (≈ 14.6 µM) | 6.25 (≈ 14.6 µM) | 12.5 (≈ 29.2 µM) | 6.25 (≈ 14.6 µM) | 11 | 25 | 24 | 16 | 15 | 18 | 32 | 20 | 20 |

More lines, main results first:

| MIC [1] [µg/mL] | MIC [3] [µg/mL] | MIC [4] [µg/mL] | MIC [8] [µg/mL] | MIC [9] [µg/mL] | MIC [11] [µg/mL] | MIC [12] [µg/mL] | MIC [14] [µg/mL] | MIC [18] [µg/mL] | MIC [19] [µg/mL] | Structure (SMILES) | inhibition zone (IZ) [2] [mm] | inhibition zone (IZ) [5] [mm] | inhibition zone (IZ) [6] [mm] | inhibition zone (IZ) [7] [mm] | inhibition zone (IZ) [10] [mm] | inhibition zone (IZ) [13] [mm] | inhibition zone (IZ) [15] [mm] | inhibition zone (IZ) [16] [mm] | inhibition zone (IZ) [17] [mm] |
| --- | --- | --- | --- | --- | --- | --- | --- | --- | --- | --- | --- | --- | --- | --- | --- | --- | --- | --- | --- |
| 6.25 (≈ 12.6 µM) | 6.25 (≈ 12.6 µM) | 6.25 (≈ 12.6 µM) | 6.25 (≈ 12.6 µM) | 6.25 (≈ 12.6 µM) | 6.25 (≈ 12.6 µM) | 6.25 (≈ 12.6 µM) | 6.25 (≈ 12.6 µM) | 6.25 (≈ 12.6 µM) | 6.25 (≈ 12.6 µM) | Fc1cc(-c2nnc3n2N=C(Nc2cc(Cl)c(Cl)cc2Cl)CS3)c(Cl)cc1Cl | 18 | 23 | 24 | 20 | 24 | 19 | 32 | 20 | 23 |
| 6.25 (≈ 14.2 µM) | 25 (≈ 56.8 µM) | 12.5 (≈ 28.4 µM) | 6.25 (≈ 14.2 µM) | 25 (≈ 56.8 µM) | 6.25 (≈ 14.2 µM) | 25 (≈ 56.8 µM) | 6.25 (≈ 14.2 µM) | 6.25 (≈ 14.2 µM) | 25 (≈ 56.8 µM) | Cc1ccc(NC(=O)CSc2nnc(-c3cc(F)c(Cl)cc3Cl)n2N)c(C)c1 | 12 | 18 | 17 | 14 | 9 | 8 | 30 | 10 | 10 |
| 12.5 (≈ 28.4 µM) | 6.25 (≈ 14.2 µM) | 6.25 (≈ 14.2 µM) | 12.5 (≈ 28.4 µM) | 12.5 (≈ 28.4 µM) | 6.25 (≈ 14.2 µM) | 12.5 (≈ 28.4 µM) | 6.25 (≈ 14.2 µM) | 6.25 (≈ 14.2 µM) | 12.5 (≈ 28.4 µM) | Cc1cccc(NC(=O)CSc2nnc(-c3cc(F)c(Cl)cc3Cl)n2N)c1C | 16 | 24 | 20 | 18 | 15 | 20 | 20 | 17 | 15 |
